A selection: hits, their analogues and other compounds. The true share with any hit is near 3.4%.
PolyA inhibitor: inhibitors of polyadenylation in S. cerevisiae; S. cerevisiae SKY197-pL101 polyadenylation reporter, beta-gal luminescence; efflux-impaired pdr1/pdr3 knockout yeast; score 100 = 6 SD above DMSO; activity score, % at 12 µM; 300,000 compounds, 0.02% hits; AID 1875;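 active means lowest replicate activity score at least 50, where 100 means six control SD above control mean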;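 further: yeast exposed to compound for 9 h at 30 °C; higher score means more reporter readthrough which indicates perturbed polyadenylation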
APOBEC3G inh: blocks human APOBEC3G single-stranded DNA deamination; Q9HC16; recombinant A3G, ssDNA deamination FAM/TAMRA fluorescence; inhibition, % at 20 µM; 330,000 compounds, 0.28% hits; AID 493012;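 active means inhibition of at least 40% at 20 µM, with no more than 30% in the related APOBEC3A deaminase screen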
AHR act: human AHR activation | P35869 | AHR-responsive luciferase reporter cells, luminescence | activation, % at 5 µM | 320,000 compounds, 2.5% hits | AID 2796; in the data active means activation above about 47%
A3A deaminase: blocks human APOBEC3A ssDNA deamination; P31941; recombinant A3A, FAM/TAMRA ssDNA deamination fluorescence; inhibition, % at 20 µM; 330,000 compounds, 0.41% hits;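 active means at least 40% inhibition at 20 µM here, with at most 30% in a related deaminase screen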
Target sequence (P31941 whole entry, looked up): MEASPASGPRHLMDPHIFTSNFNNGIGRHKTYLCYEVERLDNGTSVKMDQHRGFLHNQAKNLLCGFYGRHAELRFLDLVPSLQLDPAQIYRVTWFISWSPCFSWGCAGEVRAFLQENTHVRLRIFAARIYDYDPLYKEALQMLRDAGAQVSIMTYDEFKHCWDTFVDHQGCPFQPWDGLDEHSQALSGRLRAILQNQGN
UCH37 DUB inh: human UCH37 deubiquitinating enzyme inhibition. Q9Y5K5. purified proteasome/UCH37, Ub-AMC cleavage fluorescence. inhibition, % (test concentration not listed). 330,000 compounds, 0.33% hits;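 active means mean inhibition over replicate wells above about 20%, limit read from the data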
Target sequence (Q9Y5K5 whole entry, looked up): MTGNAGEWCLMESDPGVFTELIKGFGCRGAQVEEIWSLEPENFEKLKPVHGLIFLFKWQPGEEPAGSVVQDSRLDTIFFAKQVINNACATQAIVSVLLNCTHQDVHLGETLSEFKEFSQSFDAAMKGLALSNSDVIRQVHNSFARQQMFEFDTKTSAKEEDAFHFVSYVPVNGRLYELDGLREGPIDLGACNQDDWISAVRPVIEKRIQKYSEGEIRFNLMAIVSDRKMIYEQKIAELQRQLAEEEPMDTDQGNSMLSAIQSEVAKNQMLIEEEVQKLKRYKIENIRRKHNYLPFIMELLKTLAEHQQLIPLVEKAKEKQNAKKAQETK
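Material: Human UCH37 enzyme supplied as purified proteasome complex | Schedule: 30 min preincubation with enzyme, 25 min cleavage at room temperature | Detection: AMC fluorescence 355/460 nm | Measure: % inhibition of Ub-AMC cleavage fluorescence | Controls: Wells without proteasome as full block, compound-free enzyme plus substrate as uninhibited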
Arrestin-AP2 inh: human beta-arrestin and AP2 interaction inhibition; FITC-arrestin peptide / GST-AP2 beads, flow cytometry; AP2 beta2 appendage carries R879A mutation; inhibition, % at 10 µM; 340,000 compounds, 0.31% hits; AID 504490;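 active means inhibition above a set limit, near 3 SD of compounds lacking own fluorescence, cut at about 54% in these data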
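Measured by: flow cytometry, FL1 (488/535 nm); Material: AP2 appendage R879A on GSH beads; Evaluation: percent response; Timing: pre-incubation 12 min, peptide binding 1 h, room temperature; Also added: 50 nM FITC-arrestin peptide; Medium: PBS with 0.05% Tween 20 and 0.1% BSA.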
Each line names hits and unclear results; the compound was inactive in the other large screens.

CCCc1cc(=O)c2ccc(OCC(C)=NO)cc2o1	none (no result: PolyA inhibitor, APOBEC3G inh, AHR act, A3A deaminase, Arrestin-AP2 inh)
O=C(Nc1ccc(C(F)(F)F)cc1)c1ccccc1	AHR act 53 (no result: PolyA inhibitor)
Cc1cc(N/N=C/c2c[nH]c3ccccc23)c2ccccc2n1	AHR act 58.2 (no result: UCH37 DUB inh)
CC(C)c1ccc(C=Nn2cnnc2)cc1	none (no result: PolyA inhibitor, APOBEC3G inh, AHR act, A3A deaminase, Arrestin-AP2 inh)
COC(=O)C(Cc1c[nH]c2ccccc12)NC(=O)c1cncc(Br)c1 (configuration not stated)	none
COc1ccc(-c2csc(Nc3ccccc3)[n+]2CC(O)c2ccc([N+](=O)[O-])cc2)cc1 (configuration not stated)	AHR act 47.3
CC(=O)c1sc(-c2ccccn2)nc1C	none (no result: Arrestin-AP2 inh)
CC(=NNc1ccc(Cl)c(Cl)c1)c1ccc(-n2ccnc2)cc1	none (no result: PolyA inhibitor, APOBEC3G inh, AHR act, A3A deaminase, Arrestin-AP2 inh)
CCCCn1c(N)c(-c2nc3ccccc3o2)c2c([N+](=O)[O-])nn(CC)c(=O)c21	none
COc1ccccc1N/C=C/c1onc(C)c1[N+](=O)[O-]	AHR act 53.8
CCSc1nnc(NC(=O)c2cccc3ccccc23)s1	AHR act 52
Cn1c(SCC(=O)Nc2ccccc2)nc2c([nH]c3ccccc32)c1=O	AHR act 53
O=C(Nc1ccccc1C(=O)N/N=C/c1ccccc1)c1ccco1	AHR act 48 (no result: UCH37 DUB inh)
Cc1cc(-c2ccccc2)nc2cc(C(=O)NCCCn3ccnc3)nn12	AHR act 65.8
COc1cc(NC(=O)COc2ccc(Cl)cc2)ccc1-c1cc2ccccc2oc1=O	AHR act 55.2
CC(=NNC(=O)CN(c1ccc(C)cc1)S(C)(=O)=O)c1cccs1	none (no result: PolyA inhibitor, APOBEC3G inh, AHR act, A3A deaminase, Arrestin-AP2 inh)
COc1cccc(C=Nn2nnc3c(cnn3-c3ccccc3)c2=O)c1	none (no result: PolyA inhibitor, APOBEC3G inh, AHR act, A3A deaminase, Arrestin-AP2 inh)
COc1ccc(N2CCN(C(=O)c3ccc(-c4nc5ccccc5s4)o3)CC2)cc1	AHR act 69 (no result: PolyA inhibitor)
O=C(NN=Cc1ccc2c(c1)OCO2)c1cc(-c2ccccc2)nc2ccccc12	none (no result: PolyA inhibitor, APOBEC3G inh, AHR act, A3A deaminase, Arrestin-AP2 inh)
O=C(Nc1ccccc1)c1cnc2n(c1=O)CCS2	AHR act 54.2
O=C(Nc1ccc2cccnc2c1)c1ccc(Br)cc1	AHR act 49.8
COc1cc(/C=N/NC(N)=S)ccc1OCC(=O)Nc1ccc(C)c(C)c1	none (no result: UCH37 DUB inh)
Cc1cc(NC(=O)c2cccc(Oc3ccccc3)c2)n[nH]1	AHR act 65.8
Cc1cc(O)ccc1N/C=C(\C#N)c1nc2ccccc2o1	AHR act 54.4 (no result: UCH37 DUB inh)
O=C1C(C=NCc2ccccn2)=C(O)c2ccccc21	AHR act 60
N#Cc1c(N=C/C=C/c2ccccc2)sc2c1CCCC2	none (no result: PolyA inhibitor, APOBEC3G inh, AHR act, A3A deaminase, Arrestin-AP2 inh)
CNC(=S)NN=Cc1c(Cl)cccc1Cl	none (no result: PolyA inhibitor, APOBEC3G inh, AHR act, A3A deaminase, Arrestin-AP2 inh)
Cc1cccc(NC(=O)c2ccccc2Br)n1	AHR act 62.0
Cc1ccc(NC(=S)/N=C(\N)Nc2nc(C)c3ccccc3n2)cc1C	AHR act 48
CSc1nc2[nH]c3c(c2c2ncnn12)CCCC3	AHR act 47.2
O=C(CSCc1nc2ccccc2[nH]1)Nc1ccc2ccccc2c1	AHR act 60.4
COc1ccc(OCC(=O)NN=CC2CC=CCC2)cc1 (configuration not stated)	none (no result: PolyA inhibitor, APOBEC3G inh, AHR act, A3A deaminase, Arrestin-AP2 inh)
CC(=O)Nc1ccc(NC(=O)CC(C)=NNC(=O)C(=O)N2CCCC2)cc1	none (no result: PolyA inhibitor, APOBEC3G inh, AHR act, A3A deaminase, Arrestin-AP2 inh)
N#C/C(=C/c1ccc(-c2ccccc2)o1)c1nc(-c2cccs2)cs1	AHR act 53.9 (no result: PolyA inhibitor, APOBEC3G inh, A3A deaminase, UCH37 DUB inh)
COc1ccccc1NCC(=O)NN=C(C)c1ccc(Br)s1	none (no result: PolyA inhibitor, APOBEC3G inh, AHR act, A3A deaminase, Arrestin-AP2 inh)
CCOC(=O)NN=Cc1c(C)c(C(=O)c2ccc(F)cc2)n2ccccc12	none (no result: PolyA inhibitor, APOBEC3G inh, AHR act, A3A deaminase, Arrestin-AP2 inh)
CC(=O)c1sc(NC(=O)c2cc3c(C)nn(-c4ccccc4)c3s2)nc1C	none
N#Cc1cc2c(=O)n3ccccc3nc2n(CCCn2ccnc2)c1=N	AHR act 102.0
Cc1ccc(-n2nc(C)c3c(C)onc3c2=O)cc1	none
Cc1[nH]c2ccccc2c1/C=C/C(=O)c1ccncc1	AHR act 56
CCc1c(C)c2ccc(O)c(CN3CCCC3)c2oc1=O	none (no result: AHR act)
Cn1c(N/N=C/c2c[nH]c3ccccc23)nc2ccccc21	AHR act 56.2 (no result: UCH37 DUB inh)
